Measured values reported in ChEMBL document CHEMBL1649514, “AmpDI is involved in expression of the chromosomal L1 and L2 beta-lactamases of Stenotrophomonas maltophilia” (2009).
Values after ≈ are worked out from the molar mass of the structure shown.

Columns and labels:
Type in all cases: functional
[1] = tested on: Stenotrophomonas maltophilia; assay: Antimicrobial activity against Stenotrophomonas maltophilia KJ by twofold serial agar dilution method
Summary of the method: (§1)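 MICs by standard twofold serial agar dilution following CLSI guidelines, done in triplicate. Strains were wild-type clinical isolate KJ, which produces L1 and L2 β-lactamases, and its isogenic ampDI, ampDII and ampDI/ampDII deletion mutants. For cefepime, imipenem and meropenem, MICs were instead read from Etest strips per the manufacturer's instructions.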

[2] = tested on: Stenotrophomonas maltophilia; assay: Antimicrobial activity against ampD1-, ampD2-deficient Stenotrophomonas maltophilia KJ by twofold serial agar dilution method; summary of the method: as §1
[3] = tested on: Stenotrophomonas maltophilia; assay: Antimicrobial activity against ampD2-deficient Stenotrophomonas maltophilia KJ by twofold serial agar dilution method; summary of the method: as §1
[4] = tested on: Stenotrophomonas maltophilia; assay: Antimicrobial activity against ampD1-deficient Stenotrophomonas maltophilia KJ by twofold serial agar dilution method; summary of the method: as §1

Compound	MIC [1] [µg/mL]	MIC [2] [µg/mL]	MIC [3] [µg/mL]	MIC [4] [µg/mL]
C[C@H]1[C@H](NC(=O)/C(=N\OC(C)(C)C(=O)O)c2csc(N)n2)C(=O)N1S(=O)(=O)O [AZTREONAM]	> 2050	> 2050	> 2050	> 2050
CC1(C)S[C@@H]2[C@H](NC(=O)C(C(=O)O)c3ccccc3)C(=O)N2[C@H]1C(=O)O (stereo partly specified) [CARBENICILLIN]	1020 (≈ 2710 µM)	1020 (≈ 2710 µM)	1020 (≈ 2710 µM)	1020 (≈ 2710 µM)
CO/N=C(\C(=O)N[C@@H]1C(=O)N2C(C(=O)[O-])=C(C[N+]3(C)CCCC3)CS[C@H]12)c1csc(N)n1 [CEFEPIME]	64 (≈ 133 µM)	96 (≈ 200 µM)	64 (≈ 133 µM)	96 (≈ 200 µM)
CO[C@@]1(NC(=O)Cc2cccs2)C(=O)N2C(C(=O)O)=C(COC(N)=O)CS[C@@H]21 [CEFOXITIN]	1020 (≈ 2400 µM)	1020 (≈ 2400 µM)	1020 (≈ 2400 µM)	1020 (≈ 2400 µM)
CO/N=C(\C(=O)N[C@@H]1C(=O)N2C(C(=O)O)=C(COC(N)=O)CS[C@H]12)c1ccco1 [CEFUROXIME]	2050 (≈ 4830 µM)	2050 (≈ 4830 µM)	2050 (≈ 4830 µM)	2050 (≈ 4830 µM)
CCN1CCN(C(=O)N[C@@H](C(=O)N[C@@H]2C(=O)N3[C@@H]2SC(C)(C)[C@@H]3C(=O)O)c2ccccc2)C(=O)C1=O [PIPERACILLIN]	1020 (≈ 1980 µM)	1020 (≈ 1980 µM)	1020 (≈ 1980 µM)	1020 (≈ 1980 µM)

Next, values leading:

MIC [1] [µg/mL]	MIC [2] [µg/mL]	MIC [3] [µg/mL]	MIC [4] [µg/mL]	Compound
256 (≈ 462 µM)	256 (≈ 462 µM)	256 (≈ 462 µM)	256 (≈ 462 µM)	CO/N=C(\C(=O)N[C@@H]1C(=O)N2C(C(=O)O)=C(CSc3nc(=O)c(O)nn3C)CS[C@H]12)c1csc(N)n1 [CEFTRIAXONE]
> 32	> 32	> 32	> 32	C[C@@H](O)[C@H]1C(=O)N2C(C(=O)O)=C(SCCNC=N)C[C@H]12 [IMIPENEM ANHYDROUS]
> 32	> 32	> 32	> 32	C[C@@H](O)[C@H]1C(=O)N2C(C(=O)O)=C(S[C@@H]3CN[C@H](C(=O)N(C)C)C3)[C@H](C)[C@H]12 [MEROPENEM]
